# Paper PMC10246574 (International Journal of Nanomedicine, 2023)
# Key:
# [1] = Cytotoxicity by MTT assay in HaCaT cells; format: cell-based; conditions: human, HaCaT cells (immortalized epidermal keratinocytes)
# Method in brief: (§1)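 Thawed cells grown in DMEM with 10% v/v fetal calf serum, 1 mM L-glutamine, penicillin and streptomycin at 37 °C, 5% CO2. Seeded at 3 × 10^5 (HaCaT) or 3.5 × 10^5 (Hs68) cells/well for 24 h. Treated with oil at 0–100 µg/mL for 48 h. MTT (5 mg/mL solution) added for 4 h; formazan dissolved in DMSO; A578 and A630.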
# [2] = Cytotoxicity by MTT assay in Hs68 cells; format: cell-based; conditions: human, Hs68 cells (foreskin fibroblasts)
# Method in brief: as §1
# [3] = test system: chorio-allantoic membrane of fertilized hen's eggs; assay: Hen's egg chorio-allantoic membrane; conditions: for irritation score (IS): 30 µL applied, observed 300 s; for irritation category: from IS
# Method in brief: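 Fertilized hen's eggs (7–10 days) incubated at 37.5 ± 0.5 °C and 62.5 ± 7.5% humidity with rotation. Shell over the air cell opened, membrane moistened with saline and removed. 30 µL sample applied to the CAM. First hemorrhage, vascular lysis and coagulation timed over 300 s; IS = [(301−h)×5]/300 + [(301−l)×7]/300 + [(301−c)×9]/300. CAM also imaged at 0, 5 and 60 min. Controls: 1% w/v SLS and normal saline.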
# [4] = test system: rabbit skin; conditions: rabbits, ref Acid (1987) [48], cited from earlier work
# [5] = test system: human skin; conditions: daily application under occlusive patch, human volunteers; cited from earlier work
SMILES,IC20 at 48 h [1] [µg/mL],"viability at 48 h, 100 µg/mL [1] [%]",IC20 at 48 h [2] [µg/mL],"viability at 48 h, 100 µg/mL [2] [%]",irritation score (IS) [3],irritation category [3],primary irritation index (PII) ([4]; single insult occlusive patch test),"erythema ([4]; oleic acid after 24 h, palmitic acid after 2–24 h)",irritation of human skin [5],irritation signs on CAM after 60 min of exposure ([3]; 60 min)
CCCCCCCC/C=C\CCCCCCCC(=O)O [oleic acid],100,82.2 ± 6.1,> 100,> 90,0.0 ± 0.0,no irritant effect,0.5,moderate erythema,not found to be irritating,–
CCCCC/C=C\C/C=C\CCCCCCCC(=O)O [linoleic acid],100,73.8 ± 5.8,> 100,> 90,0.0 ± 0.0,no irritant effect,–,–,found to produce irritation,–
"CCCCCCCCCCCCOS(=O)(=O)[O-].[Na+] [SLS, sodium lauryl sulphate]",–,–,–,–,12.5 ± 0.3,severe irritation,–,–,–,–
CCCCCCCCCCCCCCCC(=O)O [palmitic acid],100,75.9 ± 3.5,> 100,> 90,0.0 ± 0.0,no irritant effect,–,–,not found to be irritating,vascular lysis was detected
